Source: ChEMBL document CHEMBL3091449, “Synthesis and antimicrobial profile of N-substituted imidazolium oximes and their monoquaternary salts against multidrug resistant bacteria” (2013)
In brackets after ≈: the same amount, converted by molar mass.

Legend:
Assay type in all cases: functional
Acinetobacter baumannii = assay: Antibacterial activity against SIM-1 expressing Acinetobacter baumannii isolate 170 after 18 to 24 hrs by two-fold broth microdilution assay
In short: (§1)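 CLSI two-fold broth microdilution. Compounds dissolved in DMSO, 10 mg/mL stock, serially diluted to 400–0.09 µg/mL in Mueller Hinton broth. Wells inoculated with 10^6 CFU/mL bacteria and incubated 18–24 h at 37 °C. 0.2 mg/mL INT added for 30 min. MIC taken as the lowest concentration with no visible growth or pink colour. Triplicate.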

[1] = system: Stenotrophomonas maltophilia; assay: Antibacterial activity against […] expressing Stenotrophomonas maltophilia isolate 125 after 18 to 24 hrs by two-fold broth microdilution assay
In short: (§2)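 CLSI two-fold broth microdilution was used. Compounds were dissolved in DMSO, brought to 10 mg/mL in medium, then serially diluted in Mueller Hinton broth over 400–0.09 µg/mL. Overnight MHB cultures were diluted to 10^6 CFU/mL, and 10 µL was added per well. Plates were incubated 18–24 h at 37 °C, then 0.2 mg/mL INT was added for 30 min at 37 °C. MIC was the lowest concentration with no visible growth or pink colour, triplicate.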

Enterobacter cloacae [2] = assay: Antibacterial activity against TEM-1/CTX-M-15 expressing Enterobacter cloacae isolate 62 after 18 to 24 hrs by two-fold broth microdilution assay
Enterobacter cloacae [3] = assay: Antibacterial activity against CTX-15 expressing Enterobacter cloacae isolate 51 after 18 to 24 hrs by two-fold broth microdilution assay
Aeromonas hydrophila [4] = assay: Antibacterial activity against TEM-1/SHV-12 expressing Aeromonas hydrophila isolate 268 after 18 to 24 hrs by two-fold broth microdilution assay; in short: as §2
Escherichia coli [5] = assay: Antibacterial activity against TEM-1/SHV-12 expressing Escherichia coli isolate 237 after 18 to 24 hrs by two-fold broth microdilution assay; in short: as §1
Klebsiella pneumoniae [6] = assay: Antibacterial activity against TEM-1/SHV-12 expressing Klebsiella pneumoniae isolate 303 after 18 to 24 hrs by two-fold broth microdilution assay; in short: as §2
Enterobacter cloacae [7] = assay: Antibacterial activity against TEM-1/SHV-12 expressing Enterobacter cloacae isolate 306 after 18 to 24 hrs by two-fold broth microdilution assay
Kluyvera intermedia = assay: Antibacterial activity against TEM-1/SHV-12/[…] expressing Enterobacter intermedius isolate 243 after 18 to 24 hrs by two-fold broth microdilution assay; in short: as §2
Pseudomonas aeruginosa [8] = assay: Antibacterial activity against GIM-1 expressing Pseudomonas aeruginosa isolate 197 after 18 to 24 hrs by two-fold broth microdilution assay; in short: as §2
Aeromonas caviae [9] = assay: Antibacterial activity against TEM-1/CTX-M-15 expressing Aeromonas caviae isolate 260 after 18 to 24 hrs by two-fold broth microdilution assay; in short: as §2
Aeromonas caviae [10] = assay: Antibacterial activity against […] expressing Aeromonas caviae isolate 258 after 18 to 24 hrs by two-fold broth microdilution assay; in short: as §2
Escherichia coli [11] = assay: Antibacterial activity against […] expressing Escherichia coli isolate 4024 after 18 to 24 hrs by two-fold broth microdilution assay; in short: as §1
Escherichia coli [12] = assay: Antibacterial activity against […] expressing Escherichia coli isolate 235 after 18 to 24 hrs by two-fold broth microdilution assay; in short: as §1
Aspergillus fumigatus = assay: Antifungal activity against Aspergillus fumigatus FNSST 3833 assessed as diameter of zone of inhibition at 250 ug/disc after 72 hrs by disc diffusion method; conditions: FNSST 3833, 72 h, read-out: DIZ
In short: (§3)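 Fungi were grown overnight at 30 °C in Sabouraud dextrose broth to 10^4 cfu/mL, and 100 µL was spread on Sabouraud dextrose agar. 6 mm discs carried 250 µg (25 µL of a 10 mg/mL stock in 96% ethanol), with ethanol as the negative control. Incubation was at 30 °C for 48 h (yeast) or 72 h (molds). Zone diameter was read including the disc, in triplicate, mean ± SE.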

Aeromonas hydrophila [13] = assay: Antibacterial activity against Aeromonas hydrophila FNSST 014 assessed as diameter of zone of inhibition at 250 ug/disc after 24 hrs by disc diffusion method; conditions: FNSST 014, 24 h, read-out: DIZ
In short: (§4)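 Bacteria were grown overnight at 37 °C in TSB to about 10^6 cfu/mL, and 100 µL was spread on Mueller Hinton agar. Sterile 6 mm discs were each loaded with 25 µL of a 10 mg/mL stock in 96% ethanol, giving 250 µg/disc. Ethanol served as the negative control. Plates were incubated 24 h at 37 °C. Inhibition zone diameter was measured including the disc, in triplicate, as mean ± SE.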

Escherichia coli [14] = assay: Antibacterial activity against Escherichia coli FNSST 982 assessed as diameter of zone of inhibition at 250 ug/disc after 24 hrs by disc diffusion method; conditions: FNSST 982, 24 h, read-out: DIZ; in short: as §4
Talaromyces funiculosus = assay: Antifungal activity against Penicillium funiculosum FNSST 3724 assessed as diameter of zone of inhibition at 250 ug/disc after 72 hrs by disc diffusion method; conditions: FNSST 3724, 72 h, read-out: DIZ; in short: as §3
Candida albicans = assay: Antifungal activity against Candida albicans ATCC 10231 assessed as diameter of zone of inhibition at 250 ug/disc after 48 hrs by disc diffusion method; conditions: ATCC 10231, 48 h, read-out: DIZ; in short: as §3
Enterococcus faecalis [15] = assay: Antibacterial activity against Enterococcus faecalis ATCC 29212 assessed as diameter of zone of inhibition at 250 ug/disc after 24 hrs by disc diffusion method; conditions: ATCC 29212, 24 h, read-out: DIZ; in short: as §4
Staphylococcus aureus [16] = assay: Antibacterial activity against Staphylococcus aureus ATCC 25923 assessed as diameter of zone of inhibition at 250 ug/disc after 24 hrs by disc diffusion method; conditions: ATCC 25923, 24 h, read-out: DIZ; in short: as §4
Bacillus cereus [17] = assay: Antibacterial activity against Bacillus cereus ATCC 11778 assessed as diameter of zone of inhibition at 250 ug/disc after 24 hrs by disc diffusion method; conditions: ATCC 11778, 24 h, read-out: DIZ; in short: as §4
Pseudomonas aeruginosa [18] = assay: Antibacterial activity against Pseudomonas aeruginosa FNSST 982 after 18 to 24 hrs by two-fold broth microdilution assay; in short: as §2
Klebsiella pneumoniae [19] = assay: Antibacterial activity against Klebsiella pneumoniae FNSST 011 assessed as diameter of zone of inhibition at 250 ug/disc after 24 hrs by disc diffusion method; conditions: FNSST 011, 24 h, read-out: DIZ; in short: as §4
Enterococcus faecalis [20] = assay: Antibacterial activity against Enterococcus faecalis ATCC 29212 after 18 to 24 hrs by two-fold broth microdilution assay; in short: as §2
Aeromonas hydrophila [21] = assay: Antibacterial activity against Aeromonas hydrophila FNSST 014 after 18 to 24 hrs by two-fold broth microdilution assay; in short: as §2
Escherichia coli [22] = assay: Antibacterial activity against Escherichia coli FNSST 982 after 18 to 24 hrs by two-fold broth microdilution assay; in short: as §2
Klebsiella pneumoniae [23] = assay: Antibacterial activity against Klebsiella pneumoniae FNSST 011 after 18 to 24 hrs by two-fold broth microdilution assay; in short: as §2
Clostridium perfringens [24] = assay: Antibacterial activity against Clostridium perfringens FNSST 4999 after 18 to 24 hrs by two-fold broth microdilution assay; in short: as §1
Bacillus cereus [25] = assay: Antibacterial activity against Bacillus cereus ATCC 11778 after 18 to 24 hrs by two-fold broth microdilution assay; in short: as §2
Staphylococcus aureus [26] = assay: Antibacterial activity against Staphylococcus aureus ATCC 25923 after 18 to 24 hrs by two-fold broth microdilution assay; in short: as §2
Clostridium perfringens [27] = assay: Antibacterial activity against Clostridium perfringens FNSST 4999 assessed as diameter of zone of inhibition at 250 ug/disc after 24 hrs by disc diffusion method; conditions: FNSST 4999, 24 h, read-out: DIZ
In short: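 Disc diffusion per CLSI: 100 µL of 10^6 cfu/mL bacterial suspension spread on Mueller Hinton agar. 6 mm discs loaded with 25 µL of 10 mg/mL compound stock in 96% ethanol (250 µg/disc); ethanol as negative control. Incubated 24 h at 37 °C. Inhibition zone diameter measured in mm including the disc, triplicate, reported as mean ± SE.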

Pseudomonas aeruginosa [28] = assay: Antibacterial activity against Pseudomonas aeruginosa FNSST 982 assessed as diameter of zone of inhibition at 250 ug/disc after 24 hrs by disc diffusion method; conditions: FNSST 982, 24 h, read-out: DIZ; in short: as §4

Row | Compound | MIC (Acinetobacter baumannii) | MIC [1] | MIC (Enterobacter cloacae [2]) | MIC (Enterobacter cloacae [3]) | MIC (Aeromonas hydrophila [4]) | MIC (Escherichia coli [5]) | MIC (Klebsiella pneumoniae [6]) | MIC (Enterobacter cloacae [7]) | MIC (Kluyvera intermedia) | MIC (Pseudomonas aeruginosa [8]) | MIC (Aeromonas caviae [9]) | MIC (Aeromonas caviae [10]) | MIC (Escherichia coli [11]) | MIC (Escherichia coli [12]) | zone of inhibition at 250 µg/disc (Aspergillus fumigatus) | zone of inhibition at 250 µg/disc (Aeromonas hydrophila [13]) | zone of inhibition at 250 µg/disc (Escherichia coli [14]) | zone of inhibition at 250 µg/disc (Talaromyces funiculosus) | zone of inhibition at 250 µg/disc (Candida albicans) | zone of inhibition at 250 µg/disc (Enterococcus faecalis [15]) | further results
1 | NC[C@H]1O[C@H](O[C@H]2[C@H](O)[C@@H](O[C@H]3O[C@H](CO)[C@@H](O)[C@H](N)[C@H]3O)[C@H](N)C[C@@H]2N)[C@H](N)C[C@@H]1O [TOBRAMYCIN] | 16 µg/mL (≈ 34.2 µM) | 8 µg/mL (≈ 17.1 µM) | 32 µg/mL (≈ 68.4 µM) | > 32 µg/mL | 16 µg/mL (≈ 34.2 µM) | 64 µg/mL (≈ 137 µM) | 2 µg/mL (≈ 4.28 µM) | 16 µg/mL (≈ 34.2 µM) | > 32 µg/mL | 16 µg/mL (≈ 34.2 µM) | 32 µg/mL (≈ 68.4 µM) | 32 µg/mL (≈ 68.4 µM) | 32 µg/mL (≈ 68.4 µM) | 16 µg/mL (≈ 34.2 µM) |  |  |  |  |  |  | 
2 | C[C@@H](O)[C@H]1C(=O)N2C(C(=O)O)=C(SCCNC=N)C[C@H]12 [IMIPENEM ANHYDROUS] | 8 µg/mL (≈ 26.7 µM) | 0.12 µg/mL (≈ 0.401 µM) | 0.25 µg/mL (≈ 0.835 µM) | 8 µg/mL (≈ 26.7 µM) | 0.06 µg/mL (≈ 0.2 µM) | 0.125 µg/mL (≈ 0.418 µM) | 0.12 µg/mL (≈ 0.401 µM) | 0.25 µg/mL (≈ 0.835 µM) | 0.12 µg/mL (≈ 0.401 µM) | > 8 µg/mL | 2 µg/mL (≈ 6.68 µM) | 0.25 µg/mL (≈ 0.835 µM) |  | 0.06 µg/mL (≈ 0.2 µM) |  |  |  |  |  |  | 
3 | O/N=C/c1nccn1-c1ccccc1 |  |  |  |  |  |  |  |  |  |  |  |  |  |  | 19.5 mm | 17.7 mm | 17.8 mm | 17.9 mm | 16.4 mm | 15.7 mm | zone of inhibition at 250 µg/disc (Staphylococcus aureus [16]): 10.1 mm; zone of inhibition at 250 µg/disc (Bacillus cereus [17]): 15.4 mm; MIC (Pseudomonas aeruginosa [18]): 25 µg/mL (≈ 134 µM); zone of inhibition at 250 µg/disc (Klebsiella pneumoniae [19]): 17.2 mm; MIC (Enterococcus faecalis [20]): 6.25 µg/mL (≈ 33.4 µM); MIC (Aeromonas hydrophila [21]): 50 µg/mL (≈ 267 µM); MIC (Escherichia coli [22]): 50 µg/mL (≈ 267 µM); MIC (Klebsiella pneumoniae [23]): 100 µg/mL (≈ 534 µM); MIC (Clostridium perfringens [24]): 100 µg/mL (≈ 534 µM); MIC (Bacillus cereus [25]): 50 µg/mL (≈ 267 µM); MIC (Staphylococcus aureus [26]): 100 µg/mL (≈ 534 µM); zone of inhibition at 250 µg/disc (Clostridium perfringens [27]): 16.5 mm; zone of inhibition at 250 µg/disc (Pseudomonas aeruginosa [28]): 15.8 mm
4 | O/N=C/c1n(Cc2ccccc2)cc[n+]1Cc1ccccc1.[Br-] |  |  |  |  |  |  |  |  |  |  |  |  |  |  | 20.9 mm | 17.1 mm | 14.2 mm | 17.6 mm | 20.9 mm | 17.1 mm | zone of inhibition at 250 µg/disc (Staphylococcus aureus [16]): 14.2 mm; zone of inhibition at 250 µg/disc (Bacillus cereus [17]): 15.5 mm; MIC (Pseudomonas aeruginosa [18]): 62.5 µg/mL; zone of inhibition at 250 µg/disc (Klebsiella pneumoniae [19]): 18.6 mm; MIC (Enterococcus faecalis [20]): 12.5 µg/mL; MIC (Aeromonas hydrophila [21]): 50 µg/mL; MIC (Escherichia coli [22]): 100 µg/mL; MIC (Klebsiella pneumoniae [23]): 42 µg/mL; MIC (Clostridium perfringens [24]): 25 µg/mL; MIC (Bacillus cereus [25]): 75 µg/mL; MIC (Staphylococcus aureus [26]): 12.5 µg/mL; zone of inhibition at 250 µg/disc (Clostridium perfringens [27]): 18.3 mm; zone of inhibition at 250 µg/disc (Pseudomonas aeruginosa [28]): 12.4 mm
5 | CN(C)[C@@H]1C(O)=C(C(N)=O)C(=O)[C@@]2(O)C(O)=C3C(=O)c4c(O)cccc4[C@@](C)(O)[C@H]3C[C@@H]12 [TETRACYCLINE] | 64 µg/mL (≈ 144 µM) | 128 µg/mL (≈ 288 µM) | 16 µg/mL (≈ 36 µM) | 64 µg/mL (≈ 144 µM) | 8 µg/mL (≈ 18 µM) | 128 µg/mL (≈ 288 µM) | 256 µg/mL (≈ 576 µM) | 16 µg/mL (≈ 36 µM) | 16 µg/mL (≈ 36 µM) | > 8 µg/mL | 128 µg/mL (≈ 288 µM) | 64 µg/mL (≈ 144 µM) | 16 µg/mL (≈ 36 µM) | 32 µg/mL (≈ 72 µM) |  |  |  |  |  |  | 
